Molecules are shown by their SMILES.

Drawing on ChEMBL document CHEMBL3400011, “Canthinone alkaloids are novel protein tyrosine phosphatase 1B inhibitors” (Bioorg Med Chem Lett, 2015), this text covers inhibition for 69 molecules.

In this assay the target is T1, Tyrosine-protein phosphatase non-receptor type 1 (Homo sapiens) (UniProt P18031).
T1 sequence (whole entry): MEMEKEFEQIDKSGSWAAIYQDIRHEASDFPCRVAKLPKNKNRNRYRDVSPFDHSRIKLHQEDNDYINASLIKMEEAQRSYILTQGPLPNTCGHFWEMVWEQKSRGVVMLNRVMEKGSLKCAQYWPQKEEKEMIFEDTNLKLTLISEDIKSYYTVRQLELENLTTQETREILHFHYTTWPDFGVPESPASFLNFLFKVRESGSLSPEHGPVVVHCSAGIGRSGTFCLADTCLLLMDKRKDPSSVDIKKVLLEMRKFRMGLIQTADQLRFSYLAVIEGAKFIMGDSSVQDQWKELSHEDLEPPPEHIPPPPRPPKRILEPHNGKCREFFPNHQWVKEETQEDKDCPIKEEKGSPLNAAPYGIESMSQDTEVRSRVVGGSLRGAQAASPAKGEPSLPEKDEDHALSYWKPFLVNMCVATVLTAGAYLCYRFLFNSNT
Briefly: Inhibition of PTP1B (unknown origin) assessed as inhibition rate at 100 uM. The essentials:
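PTP1B enzymatic assay with RK-682 as the positive control. For the single-point screen, compounds were tested at a final 100 µM. For dose–response, inhibition was measured over a range of compound concentrations, and IC50 was obtained by regression analysis.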
`CCC1NC(C(=O)O)Cc2c1[nH]c1ccccc21` (centres undefined): the inhibition was 20.8%.
`O=C(O)C1Cc2c([nH]c3ccccc23)CN1` (centres undefined): the inhibition worked out at 26%.
For `COc1cccc2c1[nH]c1c(CCn3ccc4c5n(c(=O)c(=O)cc3-5)c3ccccc43)ncc(OC)c12`, the inhibition is 48.5%.
Take `COc1cccc2c1[nH]c1c(C(=O)CCC(=O)c3ncc(OC)c4c3[nH]c3c(OC)cccc34)ncc(OC)c12`: the inhibition came to 43.8%.
As for `COc1ccc2c3ccnc4ccc(=O)n(c2c1)c43`, the figure is 34.9%; as for `CCn1ccc2c3n(c(=O)c(=O)cc1-3)c1ccccc21`, 63.4%; as for `COC(=O)c1nccc2c1[nH]c1ccccc12`, 2.9%.
In the case of `COc1c(OC(C)=O)c(=O)n2c3ccccc3c3ccnc1c32`, the inhibition was found to be 68.8%.
As to `O=c1c(O)cc2nccc3c4ccccc4n1c23`, the inhibition came to 84.7%.
As for `Oc1nccc2c1[nH]c1ccccc12`, the figure is 8.5%; as for `CCCC1NC(C(=O)O)Cc2c1[nH]c1ccccc21` (centres undefined), 46.9%; as for `COc1c(OC(C)=O)c(=O)n2c3ccccc3c3cc(OC(C)=O)nc1c32`, 41.7%.
As for `Cc1nc(C(=O)O)cc2c1[nH]c1ccccc12`, the figure is 18.2%; as for `CCCC1NC(C(=O)OC)Cc2c1[nH]c1ccccc21` (centres undefined), 7.9%; as for `COCc1nccc2c1[nH]c1ccccc12`, 27.4%.
Take `CCOC(=O)c1nccc2c1[nH]c1ccccc12`: the inhibition came out at 26.9%.
As for `COc1cnc(C(C)=O)c2[nH]c3ccccc3c12`, the figure is 21.6%; as for `COc1cnc2ccc(=O)n3c4ccccc4c1c23`, 23.7%; as for `CCCCn1ccc2c3n(c(=O)c(=O)c(OC)c1-3)c1ccccc21`, 11.7%.
As for `CCc1nccc2c1[nH]c1ccccc12`, the figure is 30.2%; as for `O=C(O)c1cc2c([nH]c3ccccc32)c(-c2cccc3c2OCO3)n1`, 19.8%.
As for `COC(=O)c1cc2c([nH]c3ccccc32)c(C)n1`, the figure is 14.3%; as for `C(=C\c1nccc2c1[nH]c1ccccc12)/c1ccccc1`, 15%; as for `CC1NC(C(=O)O)Cc2c1[nH]c1ccccc21` (centres undefined), 21.3%.
Take `O=c1ccc2c3c(cc[n+]2[O-])c2ccccc2n13`: the inhibition was determined as 50.9%.
Take `CCc1ncc(OC)c2c1[nH]c1ccccc12`: the inhibition turned out to be 16.1%.
As for `C=Cc1ncc(OC)c2c1[nH]c1c(OC)cccc12`, the figure is 40.3%; as for `COC(=O)/C=C/C(=O)c1ncc(OC)c2c1[nH]c1c(OC)cccc12`, 21%; as for `COc1c(O)c2nccc3c4ccccc4n(c1=O)c23`, 55.9%.
Consider `COc1cnc(C(OC)OC(C)=O)c2[nH]c3ccccc3c12` (centres undefined), for which the inhibition was 11.6%.
As for `CCC1NC(C(=O)c2ccccc2)Cc2c1[nH]c1ccccc21` (centres undefined), the figure is 4.7%.
Take `COc1cccc2c1[nH]c1c(CCC(OC)C(=O)c3nccc4c3[nH]c3ccccc34)ncc(OC)c12` (centres undefined): the inhibition came out at 44.1%.
On to `CC(C)C1NC(C(=O)O)Cc2c1[nH]c1ccccc21` (centres undefined), for which the inhibition was determined as 11.3%.
Regarding `COCc1c2[nH]c3ccccc3c2cc[n+]1[O-]`, the inhibition stood at 59%.
As for `Cc1nccc2c1[nH]c1ccccc12`, the figure is 7.7%; as for `COc1cnc(C(O)CO)c2[nH]c3ccccc3c12` (centres undefined), 10.5%.
For `COc1c(OC)c2nc(O)cc3c4ccccc4n(c1=O)c23`, the inhibition came to 81.9%.
As for `O=C(O)CCc1nccc2c1[nH]c1ccccc12`, the figure is 39.3%; as for `CCn1ccc2c3n(c(=O)c(=O)c(OC)c1-3)c1ccccc21`, 43.6%; as for `C=Cc1ncc(OC)c2c3ccccc3n(OC)c12`, 33.5%.
As for `COc1c(O)c2nccc3c4cc(O)ccc4n(c1=O)c23`, the figure is 30.5%; as for `COc1c2n(C)ccc3c-2n(c(=O)c1=O)c1ccccc31`, 76.6%.
Turning to `O=c1ccc2nccc3c4c(O)cccc4n1c23`, the inhibition was found to be 50.6%.
As for `CCCCn1ccc2c3n(c(=O)c(=O)cc1-3)c1ccccc21`, the figure is 42%.
As for `COCCc1ncc(OC)c2c1[nH]c1c(OC)cccc12`, the figure is 28.6%; as for `COc1cnc(C(=O)CC(CO)c2ncc(OC)c3c2[nH]c2ccccc23)c2[nH]c3ccccc3c12` (centres undefined), 33%.
As for `COc1c(OC)c2c3c(cc(=O)n2C)c2ccccc2n3c1=O`, the inhibition is 34.4%.
As for `Cc1c2[nH]c3ccccc3c2cc[n+]1[O-]`, the figure is -3%; as for `O=c1ccc2nccc3c4ccccc4n1c23`, 15.3%.
As to `COn1c(=O)cc2c3ccccc3n3c(=O)ccc1c23`, the inhibition turned out to be 31.2%.
As for `CCc1ncc(OC)c2c1[nH]c1c(O)cccc12`, the figure is 27.1%; as for `Cn1c(=O)cc2c3ccccc3n3c(=O)ccc1c23`, 33.6%; as for `COc1c(OC)c2c3c(cc[n+]2[O-])c2ccccc2n3c1=O`, 14.8%.
As for `COc1cnc(CCn2ccc3c4n(c(=O)c(=O)cc2-4)c2ccccc32)c2c1c1ccccc1n2OC`, the figure is 43.9%.
Take `COC(=O)c1cc2c(cn1)[nH]c1ccccc12`: the inhibition came to 23%.
As for `CC(=O)c1nccc2c1[nH]c1ccccc12`, the figure is 25.1%; as for `OCc1nccc2c1[nH]c1ccccc12`, 17%.
As for `CCn1ccc2c3n(c(=O)c(=O)cc1-3)c1cc(OC)ccc21`, the figure is 59.4%.
Consider `O=C1NC(=O)c2[nH]c3ccccc3c2C1=O`, for which the inhibition came to 80.7%.
`O=C(O)c1nccc2c1[nH]c1ccccc12`: the inhibition is 28.5%.
As for `NC(=O)c1nccc2c1[nH]c1ccccc12`, the figure is 20.3%; as for `COC(=O)C1Cc2c([nH]c3ccccc23)CN1` (centres undefined), 21.3%.
As for `CCc1c2[nH]c3ccccc3c2cc[n+]1[O-]`, the figure is 4.3%.
As for `COc1c(OC)c2nccc3c4ccccc4n(c1=O)c23`, the figure is 26.5%; as for `COc1c(O)c(=O)n2c3ccccc3c3cc(=O)n(C)c1c32`, 26.3%; as for `CCc1nc(C(=O)OC)cc2c1[nH]c1ccccc12`, 21.2%.
For the molecule `COc1c(O)c(=O)n2c3ccccc3c3ccnc1c32`, the inhibition amounted to 42.8%.
As for `O=Cc1nccc2c1[nH]c1ccccc12`, the figure is 9.8%; as for `O=c1c(CO)cc2nccc3c4ccccc4n1c23`, 33.8%.

The inhibition is the change of the read-out against control, counted positive when it falls.
